High-throughput results (PubChem)
Lung fibro prol = blocks proliferation of human lung fibroblasts; LL 47 human lung fibroblast viability, ATP luminescence; stronger effect = lower value; viability, % at 10 µM; hit rate 1.1% among 85,000;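 active = viability at or below 50% in the single dose screen; inactive = viability above 50%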;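 also: compound exposure lasted 72 h before the ATP readout; 100% = median luminescence of untreated cell-only wells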
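material = human LL 47 lung fibroblast cells | dosing = compounds added from tenfold dosing solution, 0.1% DMSO final | timing = overnight cell rest, 72 h compound treatment at 37 °C | measured by = CellTiter-Glo luminescence measuring cellular ATP | evaluation = % viability versus median cells-only luminescence | control set = cell-only wells, no compound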
PTEN del growth = suppresses growth of cells with PTEN deletion; HCT116 PTEN-null viability, CellTiter-Glo, 60 h; stronger effect = lower value; hit rate 1.2% among 140,000; viability, % at 10 µM; AID 827;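 active = viability at or below a set limit, 4 SD under the median of all tested compounds, cut at about 3.7% in these data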;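 also: PTEN knockout HCT116 line with beta catenin targeted HCT116 as companion control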
H69AR growth 86K = growth inhibitors of human H69AR lung tumor cells | H69AR lung tumor viability, ATP luminescence, 72 h; stronger effect = lower value | viability, % at 10 µM | hit rate 6% among 85,000 | AID 598;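 active = viability at or below 40%; inactive = viability above 40%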;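 also: multidrug resistant small cell line overexpressing MRP-1 efflux transporter; 100% = mean luminescence of untreated control wells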
HUVEC inhibit = human endothelial cell proliferation inhibition; HUVEC proliferation, CellTiter-Glo luminescence, 72 h; stronger effect = lower value; viability, % at 10 µM (by protocol); hit rate 1.1% among 86,000; AID 648;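 active = viability at or below 30%; inactive = viability above 30%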;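 also: 100% = median luminescence of DMSO-only cell control wells on each plate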
bCat KO growth = beta-catenin-lacking colon tumor cell growth suppression; HCT116 beta-catenin knockout viability, CellTiter-Glo, 60 h; stronger effect = lower value; viability, % at 10 µM; hit rate 1.5% among 140,000;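 active = viability at or under a set limit, the compound median less 4 SD, cut at about 6% in these data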;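 also: 0% = Hyamine 1622 control at 20 µM and 100% = untreated cell control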
Numbers without * were called inactive; . = no result shown. Shown is part of a subset that was picked to be rich in hits.

SMILES	Lung fibro prol	PTEN del growth	H69AR growth 86K	HUVEC inhibit	bCat KO growth
CCN(CC)CCN(Cc1cc2cc3c(cc2[nH]c1=O)OCCO3)C(=O)NC1CCCCC1	93	83	35*	89	90
CN1C2C=C3C(C#N)=C(N)C(C#N)(C#N)[C@@H](c4cccs4)C3C1CC2 (stereo partly specified)	90	93	75	94	94
CC(=O)Nc1nc2ccccc2n1CCN1CCOCC1	.	105	.	.	94
CC1=CC(=O)C=C(C)C1=NOS(=O)(=O)c1ccccc1	1.4*	2.7*	0.7*	1.1*	1.6*
CCC(C)n1c(=O)c(C(=O)Nc2ccccc2S(N)(=O)=O)c(O)c2ccccc21 (stereo unspecified)	102	5	27*	69	9
O=C(Nc1nc(-c2ccccc2)cs1)c1ccc2c(c1)S(=O)(=O)c1ccccc1C2=O	.	2.5*	.	.	4.0*
CCn1cc([N+](=O)[O-])c(C(=O)N2N=C(c3cccc4ccccc34)CC2c2ccccc2O)n1 (stereo unspecified)	88	7	79	78	3.4*
Cc1nn(-c2ccccc2)c2c1C(c1ccc([N+](=O)[O-])cc1)N1C(=N2)C(=O)Nc2ccccc21 (stereo unspecified)	.	32	.	.	42
CC(=O)Nc1ccc(S(=O)(=O)NCC(=O)OCC(=O)N2CCCc3ccccc32)cc1	.	98	.	.	93
CCC(c1nnnn1Cc1ccco1)N(Cc1ccccc1OC)Cc1cc2cc(C)ccc2[nH]c1=O (stereo unspecified)	86	40	79	81	55
COC(=O)c1ccc(/C=C(\C#N)C(=O)NC(C)c2ccccc2)cc1 (stereo unspecified)	.	1.6*	.	.	3.7*
COc1cccc(C2CC(=O)Nc3cc4c(cc32)OCCO4)c1OC(C)C (stereo unspecified)	95	84	27*	96	84
COc1cc2c(cc1OC)CN(c1ccc(-c3ccccc3OC)nn1)CC2	56	7	51	53	2.7*
CCC(C)n1c(C)nc2c(c1=O)c1nc3ccccc3nc1n2CCC1=CCCCC1 (stereo unspecified)	98	43	3.6*	99	37
CCCCNc1ncnc2c1cnn2-c1ccccc1	68	23	13*	72	15
CCOc1cc(N2CCOCC2)c(OCC)cc1NC(=O)CCS(=O)(=O)c1ccc(Cl)cc1	94	100	77	98	90
C[C@H]1CC[C@H]2C(=O)N3[C@H](c4ccccc4Br)[C@@H](C)CC[C@H]3C(=O)N2[C@@H]1c1ccccc1Br	.	3.0*	.	.	2.3*
CCn1c2ccccc2c2cc(/C=N/n3cn[nH]c3=S)ccc21	85	56	15*	76	70
CCOC(=O)N1CCN(Cc2nc(N)nc(Nc3ccc(Oc4ccccc4)cc3)n2)CC1	102	53	82	77	49
O=[N+]([O-])c1c(NCCCO)cc(Sc2ccc(Cl)cc2)c2nonc12	.	1.2*	.	.	1.5*
N/C(Cc1ccc(Cl)cc1)=N\OC(=O)C1CCCCC1	.	101	.	.	95
O=C(Cc1nc(=O)c2ccccc2s1)Nc1ccccc1	.	97	.	.	104
OCCNc1ncnc2c1c(-c1ccccc1)c(-c1ccccc1)n2Cc1ccco1	.	75	.	.	84
COC(=O)c1c(NC(=O)CN2CCN(c3ccccc3OC)CC2)c2cc(C)ccc2n1C	87	95	29*	66	88
CCCCCCCCCCCC(=O)N/N=C/c1ccco1	.	92	.	.	89
SMILES	Lung fibro prol	PTEN del growth	H69AR growth 86K	HUVEC inhibit	bCat KO growth
Clc1ccc(-c2ccc(-c3nn4c(-c5ccco5)nnc4s3)o2)cc1	89	.	26*	83	.
CC(C)(C)c1ccccc1OCCCCCNCCO	79	65	11*	91	46
CCOc1cc(C=O)ccc1OCCSc1ccc(Cl)cc1	.	103	.	.	109
Cc1ccc2oc(=O)c3cnn(CC(=O)Nc4ccccc4N4CCN(C)CC4)c3c2c1	47*	12	62	2.1*	19
O=C(Nc1ccc(S(=O)(=O)Nc2ncccn2)cc1)c1ccc(Br)s1	.	94	.	.	91
COc1cc2nc(NC(=O)c3ccccc3)[nH]c(=O)c2cc1OC	101	91	65	103	95
Cc1ccc(C)c(OCC(O)CN2CCC(CN3C(=O)c4cccc5cccc(c45)C3=O)CC2)c1 (stereo unspecified)	.	1.2*	.	.	1.2*
C(=N\N(c1ccccc1)c1ccccc1)/c1ccc(N2CCOCC2)s1	.	91	.	.	90
C/C(CC(=O)NCC(C)C)=N\NC(=O)COc1cc(C)c(Br)cc1Br	.	102	.	.	105
Cc1ccc(Cn2c(=S)[nH]c3ccc(N4CCOCC4)cc3c2=O)o1	46*	76	5.8*	76	85
CCC(=O)Oc1ccc(C/C(=N\O)c2ccc(O)cc2O)o1	93	79	16*	80	82
O=C(CSc1nc2ccccc2n1S(=O)(=O)c1ccccc1)N1CCCC1	.	87	.	.	90
CCn1c(=N)c(C(=O)NC)cc2c(=O)n3cccc(C)c3nc21	93	.	75	92	.
COc1cc(Nc2ccc(C)cc2)c([N+](=O)[O-])nc1[N+](=O)[O-]	39*	21	6.2*	42	23
CCCCCCCCCCCCCCCC[n+]1ccc(/C=N/O)cc1	.	1.0*	.	.	0.9*
Cc1cc(C)nc(SCC(=O)NC2=NN=C(c3ccc(Br)cc3)CS2)n1	.	2.8*	.	.	1.5*
Cc1cc(C)n(CC(=O)N/N=C/c2ccccn2)n1	.	95	.	.	90
CCCCOc1ccccc1NC(=O)C=C(C)C	95	95	98	100	102
Cc1ccc(Cl)cc1NC1=C/C(=N\S(=O)(=O)c2cccs2)c2ccccc2C1=O	.	1.1*	.	.	1.6*
COc1ccc(/C=N/N2C(=O)c3ccccc3C2=O)cc1	.	97	.	.	101
CC(C)(C)c1ccc(COn2c(=O)c(-c3ccco3)[n+]([O-])c3ccccc32)cc1	61	84	34*	72	82
Cc1nnc2sc(-c3ccc(NC(=O)CSc4ccc(Cl)cc4)cc3)nn12	98	101	93	75	96
Cc1ccc2nc(N3CC(=O)Nc4ccccc43)nc(-c3ccccc3)c2c1	.	1.2*	.	.	1.4*
C#CCn1c(=NC(=O)c2ccc(Br)s2)sc2cccc(OC)c21	38*	7	2.6*	55	15
c1coc(CNc2nc(N3CCCCC3)nc3ccccc23)c1	81	29	5.3*	56	24
O=C(COc1ccccc1)Nc1cccc(-c2nc3cc4ccccc4cc3[nH]2)c1	.	1.1*	.	.	1.7*
O=C(Nc1ccc(Cl)c(Cl)c1)C1=Cc2ccccc2OC1	92	2.6*	16*	35	2.6*
